{
  "source": "ChEMBL document CHEMBL1127042",
  "about": "“Molecular size and flexibility as determinants of selectivity in the oxidation of N-methyl-4-phenyl-1,2,3,6-tetrahydropyridine analogs by monoamine oxidase A and B” (J Med Chem, 1993)",
  "proteins": {"B1": {"name": "Amine oxidase [flavin-containing] B (Bos taurus) (protein)", "chain": "MSSKCDVVVVGGGISGMAAAKLLHDSGLNVIVLEARDRVGGRTYTLRNQKVKYVDLGGSYVGPTQNHILRLSKELGLETYKVNEVERLIHHTKGKSYPFRGSFPSVWNPITYLDHNNLWRTMDDMGREIPSDAPWKAPLAEQWDLMTMKELLDKICWTESSKQLAILFVNLCVTAEIHEVSALWFLWYVKQCGGTTRIFSTSNGGQERKFVGGSGQVSERIMDLLGDRVKLERPVIHIDQTGENVLVETLNHELYEAKYVISAVPPVLGMKIHFNPPLPMMRNQLITRVPLGSVIKSIVYYKEPFWRNMDYCGSMIIEGEEAPVAYALDDTKPDGSYPAIIGFILAHKARKLARLTKEERLKKLCDLYAKVLGSQEALHPVHYEEKNWCEEQYSGGCYTSYFPPGIMTQYGRVLRQPVGRIYFAGTETATHWSGYMEGAVEAGERAAREILHAMGKIPEDEIWLPEPESVDVPAKPITTTFLQRHLPSVPGLLKLIGLTTIFSATALGFLAHKRGLLVRI"}, "B2": {"name": "Amine oxidase [flavin-containing] A (Homo sapiens) (protein)", "chain": "MENQEKASIAGHMFDVVVIGGGISGLSAAKLLTEYGVSVLVLEARDRVGGRTYTIRNEHVDYVDVGGAYVGPTQNRILRLSKELGIETYKVNVSERLVQYVKGKTYPFRGAFPPVWNPIAYLDYNNLWRTIDNMGKEIPTDAPWEAQHADKWDKMTMKELIDKICWTKTARRFAYLFVNINVTSEPHEVSALWFLWYVKQCGGTTRIFSVTNGGQERKFVGGSGQVSERIMDLLGDQVKLNHPVTHVDQSSDNIIIETLNHEHYECKYVINAIPPTLTAKIHFRPELPAERNQLIQRLPMGAVIKCMMYYKEAFWKKKDYCGCMIIEDEDAPISITLDDTKPDGSLPAIMGFILARKADRLAKLHKEIRKKKICELYAKVLGSQEALHPVHYEEKNWCEEQYSGGCYTAYFPPGIMTQYGRVIRQPVGRIFFAGTETATKWSGYMEGAVEAGERAAREVLNGLGKVTEKDIWVQEPESKDVPAVEITHTFWERNLPSVSGLLKIIGFSTSVTALGFVLYKYKLLPRS"}},
  "key": {"[1]": {"substrate": "CN1CC=C(CCc2ccc3ccccc3c2)CC1", "assay": "(§1) Michaelis-Menten constant against MAO B.", "set-up": "species or system Bos taurus", "summary_of_the_method": "(§2)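 Beef liver MAO B, purified. Initial oxidation rates measured polarographically at 30 °C in sodium phosphate buffer, pH 7.2, with 0.2% (w/v) Brij-35. The reaction was started by adding enzyme, dosed so rates were measurable within 60-120 s. Vmax came from double-reciprocal plots. Turnover number was Vmax per flavin content. Flavin content came from the optical density change on anaerobic reduction by benzylamine.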"}, "[2]": {"substrate": "CN1CC=C(CCc2cccc3ccccc23)CC1", "assay": "as §1", "set-up": "species or system Bos taurus", "summary_of_the_method": "as §2"}, "[3]": {"substrate": "CN1CC=C(CCc2ccccc2)CC1", "assay": "as §1", "set-up": "species or system Bos taurus", "summary_of_the_method": "as §2"}, "[4]": {"substrate": "CN1CC=C(CCc2cccs2)CC1", "assay": "as §1", "set-up": "species or system Bos taurus", "summary_of_the_method": "as §2"}, "[5]": {"substrate": "CN1CC=C(CCc2ccsc2)CC1", "assay": "as §1", "set-up": "species or system Bos taurus", "summary_of_the_method": "as §2"}, "[6]": {"substrate": "CN1CC=C(Cc2ccc3ccccc3c2)CC1", "assay": "as §1", "set-up": "species or system Bos taurus", "summary_of_the_method": "as §2"}, "[7]": {"substrate": "CN1CC=C(Cc2cccc3ccccc23)CC1", "assay": "as §1", "set-up": "species or system Bos taurus", "summary_of_the_method": "as §2"}, "[8]": {"substrate": "CN1CC=C(Cc2ccccc2)CC1", "assay": "as §1", "set-up": "species or system Bos taurus", "summary_of_the_method": "as §2"}, "[9]": {"substrate": "CN1CC=C(Cc2cccs2)CC1", "assay": "as §1", "set-up": "species or system Bos taurus", "summary_of_the_method": "as §2"}, "[10]": {"substrate": "CN1CC=C(Cc2ccsc2)CC1", "assay": "as §1", "set-up": "species or system Bos taurus", "summary_of_the_method": "as §2"}, "[11]": {"substrate": "CN1CC=C(c2ccc3ccccc3c2)CC1", "assay": "as §1", "set-up": "species or system Bos taurus", "summary_of_the_method": "as §2"}, "[12]": {"substrate": "CN1CC=C(c2cccc3ccccc23)CC1", "assay": "as §1", "set-up": "species or system Bos taurus", "summary_of_the_method": "as §2"}, "[13]": {"substrate": "CN1CC=C(c2cccs2)CC1", "assay": "as §1", "set-up": "species or system Bos taurus", "summary_of_the_method": "as §2"}, "[14]": {"substrate": "CN1CC=C(c2ccsc2)CC1", "assay": "as §1", "set-up": "species or system Bos taurus", "summary_of_the_method": "as §2"}, "[15]": {"substrate": "NCCC(=O)c1ccccc1N", "assay": "as §1", "set-up": "species or system Bos taurus", "summary_of_the_method": "as §2"}, "[16]": {"substrate": "NCc1ccccc1", "assay": "as §1", "set-up": "species or system Bos taurus", "summary_of_the_method": "as §2"}, "[17]": {"substrate": "CN1CC=C(CCc2ccc3ccccc3c2)CC1", "assay": "(§3) Michaelis-Menten constant against MAO A.", "summary_of_the_method": "(§4)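 Human liver MAO A expressed in yeast, purified. Initial oxidation rates measured polarographically (O2 uptake) at 30 °C in sodium phosphate buffer, pH 7.2, with 0.2% (w/v) Brij-35. Enzyme was added last to start the reaction, and its amount was set so rates were read within 60-120 s. Vmax came from double-reciprocal plots. TN was Vmax divided by flavin content. Flavin content was found from the optical density change on anaerobic reduction by kynuramine.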"}, "[18]": {"substrate": "CN1CC=C(CCc2cccc3ccccc23)CC1", "assay": "as §3", "summary_of_the_method": "as §4"}, "[19]": {"substrate": "CN1CC=C(CCc2ccccc2)CC1", "assay": "as §3", "summary_of_the_method": "as §4"}, "[20]": {"substrate": "CN1CC=C(CCc2cccs2)CC1", "assay": "as §3", "summary_of_the_method": "as §4"}, "[21]": {"substrate": "CN1CC=C(CCc2ccsc2)CC1", "assay": "as §3", "summary_of_the_method": "as §4"}, "[22]": {"substrate": "CN1CC=C(Cc2ccc3ccccc3c2)CC1", "assay": "as §3", "summary_of_the_method": "as §4"}, "[23]": {"substrate": "CN1CC=C(Cc2cccc3ccccc23)CC1", "assay": "as §3", "summary_of_the_method": "as §4"}, "[24]": {"substrate": "CN1CC=C(Cc2ccccc2)CC1", "assay": "as §3", "summary_of_the_method": "as §4"}, "[25]": {"substrate": "CN1CC=C(Cc2cccs2)CC1", "assay": "as §3", "summary_of_the_method": "as §4"}, "[26]": {"substrate": "CN1CC=C(Cc2ccsc2)CC1", "assay": "as §3", "summary_of_the_method": "as §4"}, "[27]": {"substrate": "CN1CC=C(c2ccc3ccccc3c2)CC1", "assay": "as §3", "summary_of_the_method": "as §4"}, "[28]": {"substrate": "CN1CC=C(c2cccc3ccccc23)CC1", "assay": "as §3", "summary_of_the_method": "as §4"}, "[29]": {"substrate": "CN1CC=C(c2cccs2)CC1", "assay": "as §3", "summary_of_the_method": "as §4"}, "[30]": {"substrate": "CN1CC=C(c2ccsc2)CC1", "assay": "as §3", "summary_of_the_method": "as §4"}, "[31]": {"substrate": "NCCC(=O)c1ccccc1N", "assay": "as §3", "summary_of_the_method": "as §4"}, "[32]": {"substrate": "NCc1ccccc1", "assay": "as §3", "summary_of_the_method": "as §4"}},
  "data": [
    {"protein": "B1", "values": [
      {"measurement": "Km", "setting": "[1]", "result": 1030, "unit": "µM"},
      {"measurement": "Km", "setting": "[2]", "result": 1280, "unit": "µM"},
      {"measurement": "Km", "setting": "[3]", "result": 54, "unit": "µM"},
      {"measurement": "Km", "setting": "[4]", "result": 49, "unit": "µM"},
      {"measurement": "Km", "setting": "[5]", "result": 57, "unit": "µM"},
      {"measurement": "Km", "setting": "[6]", "result": 840, "unit": "µM"},
      {"measurement": "Km", "setting": "[7]", "result": 850, "unit": "µM"},
      {"measurement": "Km", "setting": "[8]", "result": 154, "unit": "µM"},
      {"measurement": "Km", "setting": "[9]", "result": 102, "unit": "µM"},
      {"measurement": "Km", "setting": "[10]", "result": 195, "unit": "µM"},
      {"measurement": "Km", "setting": "[11]", "result": 730, "unit": "µM"},
      {"measurement": "Km", "setting": "[12]", "result": 110, "unit": "µM"},
      {"measurement": "Km", "setting": "[13]", "result": 168, "unit": "µM"},
      {"measurement": "Km", "setting": "[14]", "result": 26, "unit": "µM"},
      {"measurement": "Km", "setting": "[15]", "result": 84, "unit": "µM"},
      {"measurement": "Km", "setting": "[16]", "result": 290, "unit": "µM"}
    ]},
    {"protein": "B2", "values": [
      {"measurement": "Km", "setting": "[17]", "result": 43, "unit": "µM"},
      {"measurement": "Km", "setting": "[18]", "result": 76, "unit": "µM"},
      {"measurement": "Km", "setting": "[19]", "result": 120, "unit": "µM"},
      {"measurement": "Km", "setting": "[20]", "result": 108, "unit": "µM"},
      {"measurement": "Km", "setting": "[21]", "result": 130, "unit": "µM"},
      {"measurement": "Km", "setting": "[22]", "result": 36, "unit": "µM"},
      {"measurement": "Km", "setting": "[23]", "result": 167, "unit": "µM"},
      {"measurement": "Km", "setting": "[24]", "result": 66, "unit": "µM"},
      {"measurement": "Km", "setting": "[25]", "result": 48, "unit": "µM"},
      {"measurement": "Km", "setting": "[26]", "result": 136, "unit": "µM"},
      {"measurement": "Km", "setting": "[27]", "result": 4.6, "unit": "µM"},
      {"measurement": "Km", "setting": "[28]", "result": 74, "unit": "µM"},
      {"measurement": "Km", "setting": "[29]", "result": 188, "unit": "µM"},
      {"measurement": "Km", "setting": "[30]", "result": 102, "unit": "µM"},
      {"measurement": "Km", "setting": "[31]", "result": 170, "unit": "µM"},
      {"measurement": "Km", "setting": "[32]", "result": 780, "unit": "µM"}
    ]}
  ]
}
